In series [1] the target is T1, Nuclear factor erythroid 2-related factor 2 (Homo sapiens) (UniProt Q16236).
T1 sequence (whole entry): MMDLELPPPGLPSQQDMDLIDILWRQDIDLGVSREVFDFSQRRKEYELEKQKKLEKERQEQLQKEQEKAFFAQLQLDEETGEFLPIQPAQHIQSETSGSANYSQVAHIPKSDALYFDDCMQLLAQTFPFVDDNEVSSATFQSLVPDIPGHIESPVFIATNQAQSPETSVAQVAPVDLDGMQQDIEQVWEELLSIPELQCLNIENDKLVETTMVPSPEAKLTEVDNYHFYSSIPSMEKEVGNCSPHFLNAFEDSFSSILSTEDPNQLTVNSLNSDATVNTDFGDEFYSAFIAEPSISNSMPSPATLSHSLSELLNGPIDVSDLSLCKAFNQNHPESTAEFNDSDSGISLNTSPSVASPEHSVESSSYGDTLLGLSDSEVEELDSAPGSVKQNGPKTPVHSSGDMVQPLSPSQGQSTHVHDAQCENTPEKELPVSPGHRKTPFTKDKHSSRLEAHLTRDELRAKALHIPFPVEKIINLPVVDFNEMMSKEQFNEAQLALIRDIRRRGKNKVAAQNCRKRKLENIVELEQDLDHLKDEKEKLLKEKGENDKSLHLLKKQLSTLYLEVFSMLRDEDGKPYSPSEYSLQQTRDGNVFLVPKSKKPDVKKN
In words: Activation of Nrf2/ARE-mediated transcription in human SK-N-SH cells after 6 hrs by luciferase reporter gene assay. In kind it is cell-based. An outline of the steps: (§1)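 SK-N-SH cells were transiently transfected with pGL3-ARE-Luc. After 24 h they were exposed to increasing concentrations of compound for 6 h. Cells were washed in PBS and lysed in Tris-phosphate pH 7.8 buffer with MgCl₂, DTT, Triton X-100 and glycerol, then luciferase activity was read in the supernatant. Output is fold induction over untreated cells; three independent experiments, mean SD, Student's t test.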

Series [2] is filed under the species Homo sapiens. In words: (§2) Inhibition of NF-kappaB in human 5.1 cells assessed as inhibition of TNFalpha-induced HIV-1-LTR activation after 6 hrs by luciferase reporter gene assay. In kind it is cell-based. An outline of the steps:
(§3)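 Jurkat-derived 5.1 clone, stably carrying HIV-LTR-driven luciferase and maintained under G418. Cells were preincubated with compound at the indicated doses, then stimulated with TNFα for 6 h (methods give 20 ng/mL, legend 2 ng/mL). Luciferase was read from lysate. Output is % inhibition versus TNFα alone; IC50 from curve fitting.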

For series [3], the system named is HeLa. In words: Cytotoxicity against human HeLa cells after 12 hrs. In kind it is cell-based.
Series [4] concerns Human immunodeficiency virus 1. In words: Antiviral activity against VSV-G protein pseudotyped human immunodeficiency virus 1 infected in human Jurkat cells assessed as inhibition of HIV-1 replication incubated 30 mins prior to infection measured after 12 hrs by luciferase reporter gene assay. In kind it is functional, organism-based. In short, it runs like this: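 Jurkat cells at 10⁶/mL were pretreated with compounds at increasing doses for 30 min. They were then infected with VSV-G-pseudotyped pNL4-3.Luc.R⁻E⁻ (200 ng p24). Firefly luciferase was read in lysates (Tris-phosphate pH 7.8, Triton X-100) 12 h after infection. Values are % activation versus untreated infected cells (100%), given as mean ± SD of independent experiments; IC₅₀ by curve fitting.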

In series [5] the target is Mitogen-activated protein kinase 9 (Homo sapiens) (UniProt P45984). In words: Inhibition of PMA-induced JNK2 phosphorylation in human Jurkat cells after 30 mins by Western blotting analysis.
Sequence of Mitogen-activated protein kinase 9 (Homo sapiens) (P45984 whole entry, looked up): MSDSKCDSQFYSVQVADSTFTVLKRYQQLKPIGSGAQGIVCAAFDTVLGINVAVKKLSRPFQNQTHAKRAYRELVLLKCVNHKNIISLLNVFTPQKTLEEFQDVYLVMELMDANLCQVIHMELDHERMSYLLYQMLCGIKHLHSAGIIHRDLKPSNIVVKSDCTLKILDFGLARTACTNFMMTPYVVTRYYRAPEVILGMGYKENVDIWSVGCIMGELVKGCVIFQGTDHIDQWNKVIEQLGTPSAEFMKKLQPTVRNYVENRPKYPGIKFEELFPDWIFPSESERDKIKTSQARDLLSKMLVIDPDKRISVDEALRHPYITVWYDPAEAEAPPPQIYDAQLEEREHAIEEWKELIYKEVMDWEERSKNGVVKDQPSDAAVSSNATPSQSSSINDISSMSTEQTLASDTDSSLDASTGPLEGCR
For series [6], the system named is Human immunodeficiency virus 1. In words: Antiviral activity against VSV-G protein pseudotyped human immunodeficiency virus 1 infected in human Jurkat cells assessed as inhibition of HIV-1 replication incubated 30 mins prior to infection measured after 12 hrs by luciferase reporter gene assay relative to curcumin. In kind it is functional.
Series [7] relates to SK-N-SH. In words: Cytotoxicity against human SK-N-SH cells after 6 hrs. It counts as cell-based.
In series [8] the test system is Jurkat. In words: Inhibition of PMA-induced NF-kappaB activation in human Jurkat cells assessed as inhibition of IkappaBalpha phosphorylation after 30 mins by Western blotting analysis. In kind it is cell-based. In short, it runs like this:
(§4)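 Jurkat cells (10⁶/mL) were preincubated 30 min with compound, then given PMA (50 ng/mL) for 15 min. Protein was extracted in NP-40 lysis buffer with protease and phosphatase inhibitors. 30 μg per lane was run on 10% SDS-PAGE and transferred to nitrocellulose. Blots were probed for phospho- and total ERK1/2, JNK, p65 and IκBα (incl. phospho-Ser32/36), with tubulin as loading control.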

Series [9] in a line: Inhibition of Tat-induced HIV-1-Long terminal repeat transactivation in human Hela Tat-Luc cells after 12 hrs by luciferase reporter gene assay. In kind it is cell-based. As to conditions: Human immunodeficiency virus 1, HeLa. An outline of the steps: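 HeLa cells stably transfected with pLTR-Luc and pcDNA3-Tat were exposed to compound at the indicated doses, or to DRB (50 μM) as reference, for 12 h. Luciferase activity was then measured. Output is % activation relative to untreated cells; four independent experiments, mean SD, Student's t test; IC50 from curve fitting.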

Series [10] has as its system Jurkat. In words: Inhibition of PMA-induced NF-kappaB activation in human Jurkat cells assessed as inhibition of IkappaBalpha degradation after 30 mins by Western blotting analysis. In kind it is cell-based. An outline of the steps:
as §4

Series [11] relates to Jurkat. In words: Cytotoxicity against human Jurkat cells after 6 hrs. In kind it is cell-based.
Series [12] can be described thus: as §2. In kind it is cell-based. An outline of the steps:
as §3

The target of series [13] is T1, Nuclear factor erythroid 2-related factor 2 (Homo sapiens). In words: Activation of Nrf2/ARE-mediated transcription in human SK-N-SH cells at low concentration after 6 hrs by luciferase reporter gene assay. In kind it is cell-based. In short, it runs like this:
as §1

Series [14] has the same target. In words: Activation of Nrf2/ARE-mediated transcription in human SK-N-SH cells at high concentration after 6 hrs by luciferase reporter gene assay. It counts as cell-based. In short, it runs like this:
as §1

Series [15] addresses Mitogen-activated protein kinase 8 (Homo sapiens) (UniProt P45983). In words: Inhibition of PMA-induced JNK1 phosphorylation in human Jurkat cells after 30 mins by Western blotting analysis. It counts as cell-based. An outline of the steps:
as §4

The target of series [16] is Mitogen-activated protein kinase; ERK1/ERK2 (Homo sapiens) (UniProt P27361+P28482). In words: Inhibition of PMA-induced ERK 1/2 phosphorylation in human Jurkat cells after 30 mins by Western blotting analysis. It counts as cell-based. In short, it runs like this: as §4
Sequence of Mitogen-activated protein kinase; ERK1/ERK2 (Homo sapiens) (P27361 whole entry, looked up): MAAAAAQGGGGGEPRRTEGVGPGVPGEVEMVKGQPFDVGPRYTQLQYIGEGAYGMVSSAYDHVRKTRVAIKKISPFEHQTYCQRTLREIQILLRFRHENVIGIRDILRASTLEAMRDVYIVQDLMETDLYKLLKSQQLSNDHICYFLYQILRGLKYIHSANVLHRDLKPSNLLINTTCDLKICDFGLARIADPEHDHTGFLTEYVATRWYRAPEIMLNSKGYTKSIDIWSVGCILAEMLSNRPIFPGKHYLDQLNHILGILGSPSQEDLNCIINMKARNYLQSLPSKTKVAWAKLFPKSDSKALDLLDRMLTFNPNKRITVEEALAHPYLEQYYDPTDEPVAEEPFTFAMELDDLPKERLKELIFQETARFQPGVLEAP
Sequence of Mitogen-activated protein kinase; ERK1/ERK2 (Homo sapiens) (P28482 whole entry, looked up): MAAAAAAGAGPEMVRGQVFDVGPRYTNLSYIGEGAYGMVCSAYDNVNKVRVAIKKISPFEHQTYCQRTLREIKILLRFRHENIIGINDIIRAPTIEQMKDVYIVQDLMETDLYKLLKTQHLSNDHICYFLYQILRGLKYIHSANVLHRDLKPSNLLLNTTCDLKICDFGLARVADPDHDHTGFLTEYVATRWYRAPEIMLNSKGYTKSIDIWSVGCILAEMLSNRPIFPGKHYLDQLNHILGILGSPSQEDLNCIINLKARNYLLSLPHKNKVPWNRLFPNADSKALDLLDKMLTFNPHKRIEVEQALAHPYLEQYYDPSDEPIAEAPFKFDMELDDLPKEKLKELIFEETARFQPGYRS
Series [17] has as its target Transcription factor p65 (Homo sapiens) (UniProt Q04206). In words: Inhibition of PMA-induced NF-kappaB p65 phosphorylation in human Jurkat cells after 30 mins by Western blotting analysis. In kind it is cell-based. In short, it runs like this: as §4

Active and inactive are the calls of the source. No cut-off for these calls is given here.

Sequence of Mitogen-activated protein kinase 8 (Homo sapiens) (P45983 whole entry): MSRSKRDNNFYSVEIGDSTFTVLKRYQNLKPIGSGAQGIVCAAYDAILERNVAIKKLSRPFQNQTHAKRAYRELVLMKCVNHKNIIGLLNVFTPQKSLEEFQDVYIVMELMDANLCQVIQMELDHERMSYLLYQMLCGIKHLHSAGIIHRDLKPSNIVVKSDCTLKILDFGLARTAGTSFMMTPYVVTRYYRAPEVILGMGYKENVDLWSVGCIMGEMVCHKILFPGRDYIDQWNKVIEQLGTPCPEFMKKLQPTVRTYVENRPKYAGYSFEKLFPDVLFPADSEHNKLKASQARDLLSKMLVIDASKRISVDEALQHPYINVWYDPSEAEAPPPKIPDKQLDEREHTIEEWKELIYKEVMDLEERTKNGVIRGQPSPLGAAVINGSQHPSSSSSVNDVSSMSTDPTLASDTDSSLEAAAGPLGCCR
Sequence of Transcription factor p65 (Homo sapiens) (Q04206 whole entry): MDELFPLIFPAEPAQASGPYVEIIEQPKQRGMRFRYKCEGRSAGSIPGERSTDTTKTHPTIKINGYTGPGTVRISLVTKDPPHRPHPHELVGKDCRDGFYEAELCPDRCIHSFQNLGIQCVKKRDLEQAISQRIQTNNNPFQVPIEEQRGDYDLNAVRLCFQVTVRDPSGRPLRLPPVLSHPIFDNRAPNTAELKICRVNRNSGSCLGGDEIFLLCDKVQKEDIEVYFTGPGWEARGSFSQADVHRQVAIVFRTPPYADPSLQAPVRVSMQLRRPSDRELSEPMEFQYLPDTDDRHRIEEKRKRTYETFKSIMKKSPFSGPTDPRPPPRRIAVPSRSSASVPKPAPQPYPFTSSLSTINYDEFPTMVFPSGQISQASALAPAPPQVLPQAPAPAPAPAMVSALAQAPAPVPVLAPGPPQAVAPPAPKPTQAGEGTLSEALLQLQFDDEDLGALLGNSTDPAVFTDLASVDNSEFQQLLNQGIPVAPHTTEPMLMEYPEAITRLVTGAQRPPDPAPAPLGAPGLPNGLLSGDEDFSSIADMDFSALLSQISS

In the case of `COc1cc(/C=C/C(=O)/C=C/c2cc(CC=C(C)C)c(O)c(OC)c2)cc(CC=C(C)C)c1O`, the result in [1] was inactive. Further, the inhibition entry in series [2] was “Active”.
Take `COc1cc(CCC(=O)CC(=O)CCc2ccc(O)c(OC)c2)ccc1O`: the outcome in series [1] was inactive. Besides, the inhibition entry in series [2] was “Active”.
As to `COc1cc(/C=C/C(=O)/C=C/c2ccc(O)c(OC)c2)ccc1O`, the Activity result in [3], in series [7] and in series [11] was “Non-toxic” throughout. Moreover, the outcome in [4] and in [13] was Active. The inhibition result in [5], in [8], in [10], in series [15] and in series [17] was “Dose-dependent effect” throughout. Also, the Ratio in series [6] was determined as 4. Further, the figures for the IC50 in series [9] and in series [12] were 4.7 µM and 4.92 µM, respectively. For the same compound, the outcome in series [14] was inactive. For the same compound, the inhibition entry in [16] is “inactive”.
For `COc1cc(CCC(=O)CC(=O)CCc2cc(CCC(C)C)c(O)c(OC)c2)cc(CCC(C)C)c1O`, the inhibition result in [2] was “Active”.
Regarding `COc1cc(/C=C/C(=O)CC(=O)/C=C/c2ccc(O)c(OC)c2)ccc1O` [CURCUMIN], the outcome in series [1] and in series [4] was Active. In addition, the IC50 in series [12] was determined as 16.4 µM.
For the compound `COc1cc(/C=C/C(=O)CC(=O)/C=C/c2cc(CC=C(C)C)c(O)c(OC)c2)cc(CC=C(C)C)c1O`, the outcome in series [1] was inactive. In [2], the inhibition entry was “inactive”.

Values taken from ChEMBL document CHEMBL2390883, “Dissecting the pharmacophore of curcumin. Which structural element is critical for which action?” (J Nat Prod, 2013).
